Results on three compounds are retold here after ChEMBL document CHEMBL4261486, “2-Arylaminobenzothiazole-arylpropenone conjugates as tubulin polymerization inhibitors” (Medchemcomm, 2017).

Calls of active or inactive are those of the source. No cut-off for these calls is given here.

One assay relates to MIA PaCa-2. The assay can be described thus: Antiproliferative activity against human MIAPaCa2 cells after 48 hrs by sulforhodamine B assay. The following applies: MIA PaCa-2, 48 h. It is filed as functional, cell-based. The essentials: (§1)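 Cells grown in DMEM with 10% FBS at 37 °C under 5% CO2. Plated cells were allowed 24 h before drug, then exposed continuously for 48 h at 0.01, 0.1, 1, 10 and 100 μM. Monolayers were fixed with cold 10% TCA for 1 h at 4 °C and stained with 0.057% SRB in 1% acetic acid for 30 min. Bound dye was read at 510 nm. IC50 is the 50% growth-inhibitory concentration, using time-zero and control readings.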
For orientation: In SRB staining, fixed cells bind dye roughly in proportion to their protein.

Assay [1] has as its system HeLa. The assay can be described thus: Induction of apoptosis in human HeLa cells assessed as appearance of condensed nuclei at 1 uM after 24 hrs by Hoechst […] staining based fluorescence microscopic analysis. It is filed as functional, cell-based. The essentials:
(§2)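 HeLa cells, 5 × 10^4 per well, were allowed 24 h to adhere. They were then exposed to 1 μM for 24 h at 37 °C and fixed in 4% paraformaldehyde for 10 min at 4 °C. Staining was with Hoechst […] at 5 μg/mL for 30 min at room temperature. Nuclear morphology was scored by fluorescence microscopy (ex 350, em 460 nm).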

The target in assay [2] is T1, Tubulin (Homo sapiens) (UniProt P68371+Q9H4B7+P0DPH7+P68366+Q13509+Q71U36+P04350+Q3ZCM7+P07437+P68363+Q9BQE3+Q6PEY2+Q13885+Q9BVA1+Q9BUF5). The assay can be described thus: Inhibition of tubulin polymerization in human HeLa cells assessed as increase of tubulin in soluble fraction at 3 uM after 24 hrs by Western blot analysis. It is filed as cell-based. An outline of the steps: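 HeLa cells, 1 × 10^5 per well, were treated for 24 h (3 μM for test conjugates). The soluble fraction was extracted with warm PIPES/Triton lysis buffer for 3 min at 30 °C, and the remaining polymerized fraction was taken in Laemmli buffer. Equal volumes were run by SDS-10% PAGE and immunoblotted for α-tubulin (1:2000) with HRP secondary and ECL detection.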
(In general: In western blotting, separated proteins are transferred to a membrane and probed.)

Assay [3] addresses T1, Tubulin (Homo sapiens). The assay can be described thus: Inhibition of tubulin polymerization in human HeLa cells assessed as appearance of irregular microtubule at 3 uM after 24 hrs by DAPI staining based confocal microscopic analysis. It is filed as cell-based. The essentials:
(§3)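 HeLa cells on coverslips were exposed to 3 μM for 24 h and fixed in 3.5% formaldehyde in PBS. They were permeabilized with Triton X-100/Tween-20 and blocked in 2% BSA. Primary antitubulin antibody (1:200) was applied for 4 h, then FITC anti-mouse secondary (1:500) for 1 h. Nuclei were counterstained with DAPI and imaged by confocal microscopy at 60×, with a DMSO control.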

Assay [4] concerns HeLa. The assay can be described thus: Induction of reactive oxygen species generation in human HeLa cells at 1 uM after 24 hrs by carboxy-DCFH-DA staining based fluorescence microscopic analysis. The class given is functional, cell-based. The essentials: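 Cells were treated with 1 μM for 24 h, then loaded with carboxy-DCFH-DA (10 μM) for 30 min at room temperature in the dark. They were resuspended in PBS at 5 × 10^4 cells per mL. DCF fluorescence was read by spectrofluorometer (ex 488 / em 525 nm per methods; 485/535 nm per legend), and images were taken by fluorescence microscopy.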

Assay [5] has as its target T1, Tubulin (Homo sapiens). The assay can be described thus: Inhibition of tubulin polymerization in human HeLa cells assessed as appearance of rounded microtubule at 3 uM after 24 hrs by DAPI staining based confocal microscopic analysis. The class given is cell-based. The essentials:
as §3

Assay [6] concerns HeLa. The assay can be described thus: Cell cycle arrest in human HeLa cells assessed as accumulation at G2/M phase at 3 uM after 24 hrs by propidium iodide staining based flow cytometry (reference value: 33.4%). The class given is functional. For orientation: Flow cytometry measures light scatter and fluorescence of single cells or particles in a stream.
Another assay concerns A549. The assay can be described thus: Antiproliferative activity against human A549 cells after 48 hrs by sulforhodamine B assay. It is filed as functional, cell-based. The following applies: A549, 48 h. An outline of the steps: as §1
The test system of assay [7] is HeLa. The assay can be described thus: Induction of mitochondrial membrane potential loss in human HeLa cells assessed as collapse of the mitochondrial membrane potential at 1 uM after 24 hrs by Rh-123 staining based spectrofluorimetric method relative to control. It is filed as functional. The essentials:
(§4)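 HeLa cells, seeded at 5 × 10^5 cells per mL overnight, were exposed to 1 μM for 24 h. Cells were trypsinized and incubated in PBS with Rhodamine-123 (10 μg/mL) for 30 min at room temperature, then washed. Fluorescence was read on a spectrofluorometer relative to control. Data are mean ± SD of three independent experiments.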

For assay [8], the system named is HeLa. The assay can be described thus: Upregulation of cyclin-B1 expression in human HeLa cells at 3 uM after 24 hrs by Western blot analysis. The class given is functional, cell-based. An outline of the steps: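 HeLa cells were treated with 3 μM for 24 h, with a DMSO vehicle control. Cyclin B1 protein was detected by immunoblot with tubulin as loading control.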

Assay [9] concerns the target T1, Tubulin (Homo sapiens). The assay can be described thus: Inhibition of tubulin polymerization in human HeLa cells assessed as disruption of microtubule organization at 3 uM after 24 hrs by DAPI staining based confocal microscopic analysis. The class given is cell-based. An outline of the steps:
as §3

Assay [10] concerns HeLa. The assay can be described thus: Induction of cyclin-B1 mRNA expression in human HeLa cells by qRT-PCR analysis. It is filed as functional, cell-based.
A short description of assay [11]: Inhibition of bovine brain tubulin polymerization pretreated followed by GTP addition measured at 1 min interval for 1 hr by fluorescence reporter based assay. Set-up: species or system Bos taurus. The essentials: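 Bovine brain tubulin (2 mg/mL) was pre-incubated with compound at 1, 2, 3, 4 and 5 μM. The buffer was PEM (80 mM PIPES, 0.5 mM EGTA, 2 mM MgCl2, pH 6.9) with 10 μM fluorescent reporter and 1 mM GTP at 37 °C. Fluorescence (ex 360 / em 420 nm) was read every min for 1 h. IC50 was derived from these concentrations.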

The test system of assay [12] is HeLa. The assay can be described thus: Antiproliferative activity against human HeLa cells after 48 hrs by sulforhodamine B assay. The class given is functional, cell-based. The essentials:
as §1

The next assay relates to MDA-MB-231. The assay can be described thus: Antiproliferative activity against human MDA-MB-231 cells after 48 hrs by sulforhodamine B assay. The class given is functional, cell-based. Conditions: MDA-MB-231, 48 h. An outline of the steps: as §1
The test system of assay [13] is HeLa. The assay can be described thus: Induction of apoptosis in human HeLa cells assessed as appearance of condensed nuclei after 24 hrs by Hoechst […] staining based fluorescence microscopic analysis. The class given is functional, cell-based. An outline of the steps:
as §2

In assay [14] the test system is HeLa. The assay can be described thus: Induction of mitochondrial membrane potential loss in human HeLa cells at 1 uM after 24 hrs by Rh-123 staining based spectrofluorimetric method relative to control. It is filed as functional. The essentials: as §4

For the compound `COc1ccc2nc(-c3ccc(N/C=C\C(=O)c4ccc(OC)c(F)c4)cc3)sc2c1`, the IC50 (in general, the concentration that gives 50% inhibition) in the assay with MIA PaCa-2 amounted to 1300 nM; with A549, 900 nM; in assay [11] it was 2200 nM; in the assay with HeLa [12] it was 500 nM; in the assay with MDA-MB-231, 1100 nM. For the same compound, the result with HeLa [1], in the assay with HeLa [4], in the assay on HeLa [8] and in the assay with HeLa [10] was Active. Also, the inhibition result at Tubulin (Homo sapiens) [2], on Tubulin (Homo sapiens) [3], at Tubulin (Homo sapiens) [5] and at Tubulin (Homo sapiens) [9] was “Active” each time. The values for the Activity with HeLa [6] and in the assay on HeLa [7] were 88.7% and 40%, respectively.

On to `COC(=O)Nc1nc2cc(C(=O)c3cccs3)ccc2[nH]1` [NOCODAZOLE], for which the IC50 in the assay with MIA PaCa-2 was determined as 910 nM; in the assay on A549, 820 nM; in assay [11] it was 1800 nM; in the assay on HeLa [12], 840 nM; with MDA-MB-231, 710 nM. In addition, the outcome in the assay on HeLa [4] and in the assay with HeLa [13] was Active. Further, the Activity with HeLa [6] was 87.5%.

As to `COc1ccc2nc(-c3ccc(N/C=C\C(=O)c4ccc(OC)c(F)c4)c(C)c3)sc2c1`, the IC50 came out at 2300 nM in the assay on MIA PaCa-2; 1400 nM in the assay with A549; 2900 nM in assay [11]; 600 nM in the assay with HeLa [12]; 2000 nM with MDA-MB-231. The outcome in the assay on HeLa [1], with HeLa [4], in the assay with HeLa [8] and in the assay with HeLa [10] was Active. Further, the inhibition entry at Tubulin (Homo sapiens) [2], on Tubulin (Homo sapiens) [3], at Tubulin (Homo sapiens) [5] and on Tubulin (Homo sapiens) [9] was “Active” in each case. Also, the Activity in the assay on HeLa [6] is reported as 86.1%; in the assay with HeLa [14] it was 30%.
